Measured values as given in the M2OR odorant receptor database.

Molecular target: T1, UniProt A2ATE5
T1 sequence (whole entry): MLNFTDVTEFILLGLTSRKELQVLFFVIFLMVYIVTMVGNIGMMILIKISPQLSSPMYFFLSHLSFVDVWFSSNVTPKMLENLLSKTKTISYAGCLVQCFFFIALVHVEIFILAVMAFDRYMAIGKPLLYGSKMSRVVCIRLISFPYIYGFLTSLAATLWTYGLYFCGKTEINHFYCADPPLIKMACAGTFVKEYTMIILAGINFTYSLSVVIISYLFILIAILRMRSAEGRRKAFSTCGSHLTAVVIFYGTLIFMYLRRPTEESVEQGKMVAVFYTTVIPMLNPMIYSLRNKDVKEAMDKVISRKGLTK
Conditions: stereoisomer not certain
Outline: (§1)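 Each receptor–molecule pair is labelled responsive or non-responsive (inactive) according to whether the original authors judged the measured signal statistically different from baseline. The data were taken from the main text and supplementary material of published papers and checked for typos and inconsistencies. Assay methods differed by source, with transient luciferase assays in mammalian cell lines being common.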
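Further: active if original authors judged signal statistically different from baseline.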

SMILES | odorant receptor agonist call
CCCCCCCCCC=CC=O | inactive
CC(C)=C1CCC(C)CC1=O (configuration not stated) | inactive
CC1CC=CCCCCCCCCCC(=O)C1 (configuration not stated) | inactive
CC1(C)CC(=O)CC(=O)C1 | inactive
CCC(C)c1nccnc1OC (configuration not stated) | inactive
CCOC(=O)CC(C)C | inactive
CCc1ncc(C)nc1CC | inactive
CCc1ccccc1O | inactive
C=C(C)C1CCC2(C)OC2C1 (configuration not stated) | inactive
CCCCCCCCC(=O)O | inactive
C=C(C)C1CC=C(C)CC1 (configuration not stated) | inactive
CCCCCCO | inactive
COc1nccnc1C | inactive
CCc1nccnc1CC | inactive
CCCCCCC(C)O (configuration not stated) | inactive
CC(=O)OCCc1ccccc1 | inactive
COc1nccnc1C(C)C | inactive
COC(OC)c1ccccc1 | inactive
O=C(O)CCCCCBr | inactive

SMILES | odorant receptor agonist call
O=C(O)CCCCCCCCC(=O)O | inactive
O=C([O-])CCCCCCC(=O)[O-].[H+].[H+] | inactive
CCCCCCCOC(=O)C(C)C | inactive
CC1CCC(C(C)C)C(=O)C1 (configuration not stated) | inactive
O=C(O)C1CCC1 | inactive
CSSCc1ccco1 | inactive
CCCCCCCCCCCO | inactive
Cc1ccccc1OC(=O)C(C)C | inactive
CC(=O)C1(C)CC2=C(CCCC2(C)C)CC1C (configuration not stated) | inactive
CC(C)=CCCC(C)=CCOC(=O)C(C)C | inactive
CCN(CC)CC | inactive
CC(=O)C=CC1=C(C)CCCC1(C)C | inactive
CCC=CCCCCC=O | inactive
Cc1occc1SSc1ccoc1C | inactive
CCCCCCCCCC(=O)[O-].[H+] | inactive
CCCCCCC=CC=O | inactive
CCCCCCC(=O)OCCCC | inactive
COc1cnccn1 | inactive

Molecular target: T2, UniProt A2AVB0
T2 sequence (whole entry): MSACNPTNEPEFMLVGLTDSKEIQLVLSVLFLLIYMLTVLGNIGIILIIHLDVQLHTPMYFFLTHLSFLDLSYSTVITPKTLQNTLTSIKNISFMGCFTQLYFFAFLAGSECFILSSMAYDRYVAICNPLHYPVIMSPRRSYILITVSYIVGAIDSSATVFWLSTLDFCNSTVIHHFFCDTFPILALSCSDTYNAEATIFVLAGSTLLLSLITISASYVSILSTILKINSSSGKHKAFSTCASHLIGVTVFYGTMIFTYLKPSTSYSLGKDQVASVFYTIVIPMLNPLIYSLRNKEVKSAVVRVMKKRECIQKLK
Conditions: stereoisomer not certain
Outline: as §1

SMILES | odorant receptor agonist call
CCCCCCCCCC=CC=O | inactive
CC(C)=C1CCC(C)CC1=O (configuration not stated) | inactive
CC1CC=CCCCCCCCCCC(=O)C1 (configuration not stated) | inactive
CC1(C)CC(=O)CC(=O)C1 | inactive
CCC(C)c1nccnc1OC (configuration not stated) | inactive
CCOC(=O)CC(C)C | inactive
CCc1ncc(C)nc1CC | inactive
CCc1ccccc1O | inactive
C=C(C)C1CCC2(C)OC2C1 (configuration not stated) | inactive
CCCCCCCCC(=O)O | inactive
C=C(C)C1CC=C(C)CC1 (configuration not stated) | inactive
CCCCCCO | inactive
COc1nccnc1C | inactive
CCc1nccnc1CC | inactive
CCCCCCC(C)O (configuration not stated) | inactive
CC(=O)OCCc1ccccc1 | inactive
COc1nccnc1C(C)C | inactive
COC(OC)c1ccccc1 | inactive
O=C(O)CCCCCBr | inactive

SMILES | odorant receptor agonist call
O=C(O)CCCCCCCCC(=O)O | inactive
O=C([O-])CCCCCCC(=O)[O-].[H+].[H+] | inactive
CCCCCCCOC(=O)C(C)C | inactive
CC1CCC(C(C)C)C(=O)C1 (configuration not stated) | inactive
O=C(O)C1CCC1 | inactive
CSSCc1ccco1 | inactive
CCCCCCCCCCCO | inactive
Cc1ccccc1OC(=O)C(C)C | inactive
CC(=O)C1(C)CC2=C(CCCC2(C)C)CC1C (configuration not stated) | inactive
CC(C)=CCCC(C)=CCOC(=O)C(C)C | inactive
CCN(CC)CC | inactive
CC(=O)C=CC1=C(C)CCCC1(C)C | inactive
CCC=CCCCCC=O | inactive
Cc1occc1SSc1ccoc1C | inactive
CCCCCCCCCC(=O)[O-].[H+] | inactive
CCCCCCC=CC=O | inactive
CCCCCCC(=O)OCCCC | inactive
COc1cnccn1 | inactive

Molecular target: T3, UniProt A2AVB5
T3 sequence (whole entry): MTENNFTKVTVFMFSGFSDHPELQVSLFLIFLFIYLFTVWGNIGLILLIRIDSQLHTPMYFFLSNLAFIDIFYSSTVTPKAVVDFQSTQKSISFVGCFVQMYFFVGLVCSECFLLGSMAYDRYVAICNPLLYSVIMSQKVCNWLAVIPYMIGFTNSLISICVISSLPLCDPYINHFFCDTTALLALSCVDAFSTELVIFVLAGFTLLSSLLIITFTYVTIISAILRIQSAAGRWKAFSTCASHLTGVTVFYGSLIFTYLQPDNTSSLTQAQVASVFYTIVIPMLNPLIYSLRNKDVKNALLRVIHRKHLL
Conditions: stereoisomer not certain
Outline: as §1

SMILES | odorant receptor agonist call
CCCCCCCCC(=O)O | inactive
CCCCCCO | inactive
CCCCCCCCCC(=O)[O-].[H+] | inactive

Molecular target: T4, UniProt B2RVX8
T4 sequence (whole entry): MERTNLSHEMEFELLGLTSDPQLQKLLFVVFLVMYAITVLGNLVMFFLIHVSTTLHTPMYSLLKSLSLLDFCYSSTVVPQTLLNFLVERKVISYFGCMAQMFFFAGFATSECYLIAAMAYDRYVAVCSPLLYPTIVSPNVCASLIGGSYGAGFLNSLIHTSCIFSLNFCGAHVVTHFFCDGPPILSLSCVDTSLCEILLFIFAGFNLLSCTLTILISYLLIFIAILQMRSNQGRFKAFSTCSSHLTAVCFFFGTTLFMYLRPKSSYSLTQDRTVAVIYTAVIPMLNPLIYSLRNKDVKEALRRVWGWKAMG
Conditions: stereoisomer not certain
Outline: as §1

SMILES | odorant receptor agonist call
CCCCCCCCC(=O)O | inactive
CCCCCCO | inactive
CCCCCCCCCC(=O)[O-].[H+] | inactive

Molecular target: T5, UniProt E1BM68
T5 sequence (whole entry): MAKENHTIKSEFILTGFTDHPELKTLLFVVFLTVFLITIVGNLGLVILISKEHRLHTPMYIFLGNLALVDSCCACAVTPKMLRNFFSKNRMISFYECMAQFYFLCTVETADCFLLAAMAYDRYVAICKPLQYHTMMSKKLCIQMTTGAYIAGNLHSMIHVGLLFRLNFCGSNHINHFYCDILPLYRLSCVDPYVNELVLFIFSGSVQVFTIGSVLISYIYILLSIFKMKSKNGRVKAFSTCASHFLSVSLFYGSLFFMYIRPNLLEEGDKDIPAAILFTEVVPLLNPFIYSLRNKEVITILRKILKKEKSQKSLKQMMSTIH
Conditions: stereoisomer not certain
Outline: as §1

SMILES | odorant receptor agonist call
CCC(C)c1nccnc1OC (configuration not stated) | active
CCc1ncc(C)nc1CC | active
CCc1nccnc1CC | active
COc1nccnc1C(C)C | active
COc1cnccn1 | active

Molecular target: T6, UniProt E9PVX1
T6 sequence (whole entry): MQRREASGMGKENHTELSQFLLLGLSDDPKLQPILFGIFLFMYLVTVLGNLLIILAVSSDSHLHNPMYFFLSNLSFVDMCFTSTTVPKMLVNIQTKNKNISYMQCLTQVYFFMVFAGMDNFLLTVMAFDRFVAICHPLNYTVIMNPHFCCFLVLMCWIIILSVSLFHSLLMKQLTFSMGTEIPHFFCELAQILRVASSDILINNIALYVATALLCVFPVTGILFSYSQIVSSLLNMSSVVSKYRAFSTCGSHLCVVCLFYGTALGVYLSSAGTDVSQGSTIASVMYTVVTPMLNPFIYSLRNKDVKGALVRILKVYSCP
Conditions: stereoisomer not certain
Outline: as §1

SMILES | odorant receptor agonist call
CCCCCCCCCC=CC=O | inactive
CC(C)=C1CCC(C)CC1=O (configuration not stated) | inactive
CC1CC=CCCCCCCCCCC(=O)C1 (configuration not stated) | inactive
CC1(C)CC(=O)CC(=O)C1 | inactive
CCC(C)c1nccnc1OC (configuration not stated) | inactive
CCOC(=O)CC(C)C | inactive
CCc1ncc(C)nc1CC | inactive
CCc1ccccc1O | inactive
C=C(C)C1CCC2(C)OC2C1 (configuration not stated) | inactive
CCCCCCCCC(=O)O | inactive
C=C(C)C1CC=C(C)CC1 (configuration not stated) | inactive
CCCCCCO | inactive
COc1nccnc1C | inactive
CCc1nccnc1CC | inactive
CCCCCCC(C)O (configuration not stated) | inactive
CC(=O)OCCc1ccccc1 | inactive
COc1nccnc1C(C)C | inactive
COC(OC)c1ccccc1 | inactive
O=C(O)CCCCCBr | inactive

SMILES | odorant receptor agonist call
O=C(O)CCCCCCCCC(=O)O | inactive
O=C([O-])CCCCCCC(=O)[O-].[H+].[H+] | inactive
CCCCCCCOC(=O)C(C)C | inactive
CC1CCC(C(C)C)C(=O)C1 (configuration not stated) | inactive
O=C(O)C1CCC1 | inactive
CSSCc1ccco1 | inactive
CCCCCCCCCCCO | inactive
Cc1ccccc1OC(=O)C(C)C | inactive
CC(=O)C1(C)CC2=C(CCCC2(C)C)CC1C (configuration not stated) | inactive
CC(C)=CCCC(C)=CCOC(=O)C(C)C | inactive
CCN(CC)CC | inactive
CC(=O)C=CC1=C(C)CCCC1(C)C | inactive
CCC=CCCCCC=O | inactive
Cc1occc1SSc1ccoc1C | inactive
CCCCCCCCCC(=O)[O-].[H+] | inactive
CCCCCCC=CC=O | inactive
CCCCCCC(=O)OCCCC | inactive
COc1cnccn1 | inactive
